Measured values as given in publication PMC9035045 (Cell chemical biology, 2021).
Non-standard residues stand in square brackets, D forms with d. Residues, ends and D or L forms follow the SMILES beside them. *: point of attachment. NH(CH2CH2O)11C2H4NHBiotinyl = O=C(CCCC[C@@H]1SC[C@@H]2NC(=O)N[C@@H]21)NCCOCCOCCOCCOCCOCCOCCOCCOCCOCCOCCOCCN*; Lys(iBu,2-norbornyl) = CC(C)CN(CCCC[C@H](N)C(=O)O)C1CC2CCC1C2; Lys(Me,2-norbornyl) = CN(CCCC[C@H](N)C(=O)O)C1CC2CCC1C2; Nva(5-morpholino) = N[C@@H](CCCN1CCOCC1)C(=O)O; Benzoyl(4-tBu) = CC(C)(C)c1ccc(C(=O)*)cc1; Gly(cBu) = N[C@H](C(=O)O)C1CCC1

Columns and labels:
274 purified Kme readers [1] = molecular target: 274 purified Kme readers (Homo sapiens, UniProt P45973); assay: Protein domain microarray; assay type: binding; conditions: 1 μM, qualitative
274 purified Kme readers (Homo sapiens, UniProt P45973), sequence (P45973 1-78): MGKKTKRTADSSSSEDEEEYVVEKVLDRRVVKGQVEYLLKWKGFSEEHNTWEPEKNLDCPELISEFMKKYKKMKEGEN

274 purified Kme readers [2] = molecular target: 274 purified Kme readers (Homo sapiens, UniProt P83916); assay: Protein domain microarray; assay type: binding; conditions: 1 μM, qualitative
274 purified Kme readers (Homo sapiens, UniProt P83916), sequence (P83916 1-79): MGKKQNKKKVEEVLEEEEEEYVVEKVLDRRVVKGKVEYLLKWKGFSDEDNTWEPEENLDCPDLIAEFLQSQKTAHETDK

274 purified Kme readers [3] = molecular target: T1, 274 purified Kme readers (Homo sapiens, UniProt O00257); assay: Protein domain microarray; assay type: binding; conditions: 1 μM, qualitative
T1 sequence (O00257 1-69): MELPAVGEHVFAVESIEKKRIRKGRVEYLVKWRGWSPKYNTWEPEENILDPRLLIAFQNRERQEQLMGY

274 purified Kme readers [4] = molecular target: T2, 274 purified Kme readers (Homo sapiens, UniProt Q14781); assay: Protein domain microarray; assay type: binding; conditions: 1 μM, qualitative
T2 sequence (Q14781 1-70): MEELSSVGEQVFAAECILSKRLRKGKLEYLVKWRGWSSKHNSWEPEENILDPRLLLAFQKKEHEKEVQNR

274 purified Kme readers [5] = molecular target: T3, 274 purified Kme readers (Homo sapiens, UniProt O95931); assay: Protein domain microarray; assay type: binding; conditions: 1 μM, qualitative
T3 sequence (O95931 1-69): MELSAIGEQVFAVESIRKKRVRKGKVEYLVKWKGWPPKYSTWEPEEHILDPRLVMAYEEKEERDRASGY

274 purified Kme readers [6] = molecular target: 274 purified Kme readers (Homo sapiens, UniProt Q13185); assay: Protein domain microarray; assay type: binding; conditions: 1 μM, qualitative
274 purified Kme readers (Homo sapiens, UniProt Q13185), sequence (Q13185 1-88): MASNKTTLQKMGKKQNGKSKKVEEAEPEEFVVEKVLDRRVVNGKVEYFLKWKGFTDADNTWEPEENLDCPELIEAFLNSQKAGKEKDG

274 purified Kme readers [7] = molecular target: T4, 274 purified Kme readers (Homo sapiens, UniProt Q9HC52); assay: Protein domain microarray; assay type: binding; conditions: 1 μM, qualitative
T4 sequence (Q9HC52 1-69): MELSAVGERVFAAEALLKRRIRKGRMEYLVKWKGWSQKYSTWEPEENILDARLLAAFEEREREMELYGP

274 purified Kme readers [8] = molecular target: T5, 274 purified Kme readers (Homo sapiens, UniProt Q8N8U2); assay: Protein domain microarray; assay type: binding; conditions: 1 μM, qualitative
T5 sequence (Q8N8U2 1-67): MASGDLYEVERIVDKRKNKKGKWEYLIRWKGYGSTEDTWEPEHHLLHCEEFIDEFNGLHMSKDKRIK

274 purified Kme readers [9] = molecular target: T6, 274 purified Kme readers (Homo sapiens, UniProt O95503); assay: Protein domain microarray; assay type: binding; conditions: 1 μM, qualitative
T6 sequence (O95503 1-69): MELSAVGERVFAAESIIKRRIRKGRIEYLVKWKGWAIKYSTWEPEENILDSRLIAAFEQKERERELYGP

mESCs = assay: CellTiter-Glo cell viability assay; assay type: cell-based, mouse; conditions: 48 h, result in words
Procedure, shortened: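 mESCs plated at 5,000 cells/well onto a ten-point 1:2 compound dilution series in mESC medium. 48 h at 37°C, 5% CO2. Lysed with CellTiter-Glo reagent; luminescence read after 15 min at room temperature in dim light.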

CBX8 = molecular target: T7, CBX8 (Mus musculus, UniProt Q9QXV1); assay: CBX8 GFP reporter assay in mESCs; assay type: cell-based; conditions: 48 h, result in words
T7 sequence (Q9QXV1 1-362): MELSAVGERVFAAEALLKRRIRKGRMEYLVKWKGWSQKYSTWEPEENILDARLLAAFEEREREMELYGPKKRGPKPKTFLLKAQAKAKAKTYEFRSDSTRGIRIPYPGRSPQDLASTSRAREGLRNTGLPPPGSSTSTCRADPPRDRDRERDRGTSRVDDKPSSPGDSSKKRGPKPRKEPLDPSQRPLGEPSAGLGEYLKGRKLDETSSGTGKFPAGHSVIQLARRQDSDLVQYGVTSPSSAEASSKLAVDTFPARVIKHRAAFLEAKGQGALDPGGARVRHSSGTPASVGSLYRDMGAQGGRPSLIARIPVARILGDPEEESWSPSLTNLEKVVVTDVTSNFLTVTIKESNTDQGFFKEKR
Procedure, shortened: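 Mouse ESC reporter line carrying 12xZFHD1, 4xGAL4 and 7xTetO sites upstream of a Puromycin-GFP gene, made by recombinase-mediated cassette exchange. Cells grown feeder-free in high-glucose DMEM with 13.5% FBS and LIF. 2,000 cells/well seeded onto compound in triplicate: 10-point 2-fold series, or for ester analogues 15-point 1.5-fold series with 0.06% DMSO final. 48 h at 37°C. GFP read by flow cytometry on gated live single cells.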

CDYL2 = molecular target: T8, CDYL2 (Homo sapiens, UniProt Q8N8U2); assay: TR-FRET competitive displacement assay; assay type: binding
T8 sequence (Q8N8U2 1-75): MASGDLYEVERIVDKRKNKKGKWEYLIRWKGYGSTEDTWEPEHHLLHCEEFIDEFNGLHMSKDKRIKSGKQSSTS

CBX2, CBX6, and CBX7 = assay: ChIP-qPCR at endogenous Polycomb target genes; assay type: cell-based, mouse; conditions: 20 μM, wild-type mESCs (absence of CBX8)
CBX7 = molecular target: T9, CBX7 (Mus musculus, UniProt Q8VDS3); assay: CBX7 GFP reporter assay in mESCs; assay type: cell-based; conditions: result in words
T9 sequence (Q8VDS3 1-158): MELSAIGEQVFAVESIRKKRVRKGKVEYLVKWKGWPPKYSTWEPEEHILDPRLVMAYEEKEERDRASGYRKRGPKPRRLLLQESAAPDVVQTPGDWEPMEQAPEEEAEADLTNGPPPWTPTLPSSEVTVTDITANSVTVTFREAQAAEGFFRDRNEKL

| SMILES | binding to CBX5 on microarray (274 purified Kme readers [1]) | binding to CBX1 on microarray (274 purified Kme readers [2]) | binding to CBX4 on microarray (274 purified Kme readers [3]) | binding to CBX2 CD on microarray (274 purified Kme readers [4]) | binding to CBX7 on microarray (274 purified Kme readers [5]) | binding to CBX3 on microarray (274 purified Kme readers [6]) | binding to CBX8 CD on microarray (274 purified Kme readers [7]) | binding to the CD of CDYL2 on microarray (274 purified Kme readers [8]) | binding to CBX6 on microarray (274 purified Kme readers [9]) | cytotoxicity (mESCs) | GFP reactivation / cellular activity in the CBX8 reporter assay (CBX8) | IC50 (CDYL2) [µM] | chromatin binding of CBX2, CBX6, and CBX7 (CBX2, CBX6, and CBX7) | cellular activity in the CBX7 reporter cell line (CBX7) |
| --- | --- | --- | --- | --- | --- | --- | --- | --- | --- | --- | --- | --- | --- | --- |
| CC(C)CN(CCCC[C@H](NC(=O)[C@H](CCCN1CCOCC1)NC(=O)[C@@H](NC(=O)[C@H](Cc1ccccc1)NC(=O)c1ccc(C(C)(C)C)cc1)C1CCC1)C(=O)N[C@@H](CO)C(=O)NCCOCCOCCOCCOCCOCCOCCOCCOCCOCCOCCOCCNC(=O)CCCC[C@@H]1SC[C@@H]2NC(=O)N[C@@H]21)C1CC2CCC1C2 (stereo partly drawn) [Compound 39] ({Benzoyl(4-tBu)}-F[Gly(cBu)][Nva(5-morpholino)][Lys(iBu,2-norbornyl)]S-{NH(CH2CH2O)11C2H4NHBiotinyl}) | did not display binding | did not display binding | less strongly | bound strongly | less strongly | did not display binding | bound strongly | weakly | less strongly |  |  |  |  |  |
| COC(=O)[C@H](CO)NC(=O)[C@H](CCCCN(C)C1CC2CCC1C2)NC(=O)[C@H](CCCN1CCOCC1)NC(=O)[C@@H](NC(=O)[C@H](Cc1ccccc1)NC(=O)c1ccc(C(C)(C)C)cc1)C1CCC1 (stereo partly drawn) [Compound 38, Methyl N^6-(bicyclo[2.2.1]heptan-2-yl)-N^2-((S)-2-((S)-2-((S)-2-(4-(tert-butyl)benzamido)-3-phenylpropanamido)-2-cyclobutylacetamido)-5-morpholinopentanoyl)-N^6-methyl-L-lysyl-L-serinate] ({Benzoyl(4-tBu)}-F[Gly(cBu)][Nva(5-morpholino)][Lys(Me,2-norbornyl)]S-OMe) |  |  |  |  |  |  |  |  |  | no cytotoxicity up to 100 μM | no cellular activity | 0.96 ± 0.14 |  |  |
| COC(=O)[C@H](CO)NC(=O)[C@H](CCCCN(CC(C)C)C1CC2CCC1C2)NC(=O)[C@H](CCCN1CCOCC1)NC(=O)[C@@H](NC(=O)[C@H](Cc1ccccc1)NC(=O)c1ccc(C(C)(C)C)cc1)C1CCC1 (stereo partly drawn) [Compound 34, Methyl N^6-(bicyclo[2.2.1]heptan-2-yl)-N^2-((S)-2-((S)-2-((S)-2-(4-(tert-butyl)benzamido)-3-phenylpropanamido)-2-cyclobutylacetamido)-5-morpholinopentanoyl)-N^6-isobutyl-L-lysyl-L-serinate] ({Benzoyl(4-tBu)}-F[Gly(cBu)][Nva(5-morpholino)][Lys(iBu,2-norbornyl)]S-OMe) |  |  |  |  |  |  |  |  |  |  |  | ~100 | minimal effects on chromatin binding | no cellular activity |
